# Source: ChEMBL document CHEMBL1139768, “The discovery of potent, selective, and orally bioavailable hNK1 antagonists derived from pyrrolidine” (Bioorg Med Chem Lett, 2007)
# Key:
# Gerbillinae [1] = assay: Inhibition of GR-73632-induced foot tapping in gerbils at 6 mg/kg, iv after 24 hrs; format: functional
# Gerbillinae [2] = assay: Inhibition of GR-73632-induced foot tapping in iv dosed gerbils after 24 hrs; format: functional; conditions: Gerbillinae, iv, 24 h; read-out: ID50 (the source's name)
# Gerbillinae [3] = assay: Inhibition of GR-73632-induced foot tapping in gerbils at 1 mg/kg, iv; format: functional
# Substance-P receptor = Substance-P receptor (Homo sapiens, UniProt P25103); assay: Displacement of [125I]-SP from human NK1 receptor expressed in CHO cells
# Chain of Substance-P receptor (P25103 whole entry): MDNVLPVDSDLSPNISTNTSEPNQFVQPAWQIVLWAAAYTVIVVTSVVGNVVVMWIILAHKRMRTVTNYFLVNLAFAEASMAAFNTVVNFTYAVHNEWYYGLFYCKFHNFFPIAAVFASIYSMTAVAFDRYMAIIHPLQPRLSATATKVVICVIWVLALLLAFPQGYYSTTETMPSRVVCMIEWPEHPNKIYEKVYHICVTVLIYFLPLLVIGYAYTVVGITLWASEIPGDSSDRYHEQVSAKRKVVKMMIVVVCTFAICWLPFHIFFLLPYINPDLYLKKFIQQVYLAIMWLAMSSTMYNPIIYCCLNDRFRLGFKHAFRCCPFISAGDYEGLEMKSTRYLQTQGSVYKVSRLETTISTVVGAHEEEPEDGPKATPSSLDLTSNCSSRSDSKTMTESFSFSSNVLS
# Gerbillinae [4] = assay: Inhibition of GR-73632-induced foot tapping in gerbils at 3 mg/kg, iv after 24 hrs; format: functional; conditions: for inhibition in vivo at 3 mg/kg: Gerbillinae, iv, 24 h
# Gerbillinae [5] = assay: Inhibition of GR-73632-induced foot tapping in gerbils at 3 mg/kg, iv; format: functional
# Gerbillinae [6] = assay: Inhibition of GR-73632-induced foot tapping in iv dosed gerbils; format: functional; conditions: for ED50: Gerbillinae, iv, read-out: ID50 (the source's name)
# [7] = Plasma clearance in dog; format: ADME, organism-based, Canis lupus familiaris
# [8] = Half life in rhesus monkey; format: ADME, organism-based, Macaca mulatta; conditions: in vivo
# Gerbillinae [9] = assay: Inhibition of GR-73632-induced foot tapping in orally dosed gerbils after 4 hrs; conditions: po, read-out: ID50 (the source's name)
# [10] = Plasma clearance in rhesus monkey; format: ADME, organism-based, Macaca mulatta
# [11] = Volume of distribution in dog; format: ADME, organism-based, Canis lupus familiaris; conditions: in vivo
# [12] = Oral bioavailability in dog; format: ADME, organism-based, Canis lupus familiaris; conditions: in vivo
# [13] = Oral bioavailability in rat; format: ADME, organism-based; conditions: in vivo
# [14] = Oral bioavailability in rhesus monkey; format: ADME, organism-based, Macaca mulatta; conditions: in vivo
# Substance-K receptor = biological target: T1, Substance-K receptor (Homo sapiens, UniProt P21452); assay: Binding affinity to NK2 receptor
# T1 sequence (P21452 whole entry): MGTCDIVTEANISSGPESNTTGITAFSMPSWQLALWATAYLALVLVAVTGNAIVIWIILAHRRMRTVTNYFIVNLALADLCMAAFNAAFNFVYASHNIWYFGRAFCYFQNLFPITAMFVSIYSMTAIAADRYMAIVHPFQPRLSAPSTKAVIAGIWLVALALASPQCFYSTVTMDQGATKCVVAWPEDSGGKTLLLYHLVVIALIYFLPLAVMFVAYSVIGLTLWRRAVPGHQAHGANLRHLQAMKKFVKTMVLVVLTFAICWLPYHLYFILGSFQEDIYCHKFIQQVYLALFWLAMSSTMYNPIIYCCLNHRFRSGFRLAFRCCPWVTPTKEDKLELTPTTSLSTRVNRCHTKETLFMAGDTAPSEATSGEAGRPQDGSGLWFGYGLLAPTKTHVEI
# [15] = Volume of distribution in rhesus monkey; format: ADME, organism-based, Macaca mulatta; conditions: in vivo
# [16] = Half life in dog; format: ADME, organism-based, Canis lupus familiaris; conditions: in vivo
# [17] = Volume of distribution in rat; format: ADME, organism-based; conditions: in vivo
# Neuromedin-K receptor = biological target: T2, Neuromedin-K receptor (Homo sapiens, UniProt P29371); assay: Binding affinity to NK3 receptor
# T2 sequence (P29371 whole entry): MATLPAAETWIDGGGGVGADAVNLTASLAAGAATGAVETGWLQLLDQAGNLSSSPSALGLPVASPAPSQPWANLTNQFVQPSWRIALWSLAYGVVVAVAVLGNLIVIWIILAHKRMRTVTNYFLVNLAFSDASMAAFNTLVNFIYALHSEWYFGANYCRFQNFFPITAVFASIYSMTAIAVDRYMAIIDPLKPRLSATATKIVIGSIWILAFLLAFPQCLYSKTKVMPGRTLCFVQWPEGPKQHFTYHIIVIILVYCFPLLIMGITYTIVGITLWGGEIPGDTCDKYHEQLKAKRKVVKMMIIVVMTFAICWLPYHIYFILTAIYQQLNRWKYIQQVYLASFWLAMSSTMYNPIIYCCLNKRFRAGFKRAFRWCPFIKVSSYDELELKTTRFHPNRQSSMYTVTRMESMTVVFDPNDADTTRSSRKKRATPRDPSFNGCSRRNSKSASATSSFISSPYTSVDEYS
# [18] = Plasma clearance in rat; format: ADME, organism-based
# Gerbillinae [19] = assay: Inhibition of GR-73632-induced foot tapping in orally dosed gerbils after 1 hr; conditions: po, read-out: ID50 (the source's name)
# [20] = Half life in rat; format: ADME, organism-based; conditions: in vivo
# Cavia porcellus = assay: Inhibition of separation-induced vocalizations in po dosed guinea pig after 4 hrs; format: functional; conditions: read-out: ID50 (the source's name)
# How it was run: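 Guinea pig pups were dosed orally, and separation-induced vocalizations were measured 4 h later. ID50 is given in mg/kg.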
# Rhesus monkey = assay: Receptor occupancy at NK1 receptor in iv dosed rhesus monkey brain after 4 hrs; format: functional, Macaca mulatta
# How it was run: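 Rhesus macaques received a 4-h iv infusion. Brain NK1 receptor occupancy was measured by PET and related to plasma steady-state concentration to estimate 50% and 90% occupancy levels.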
# Gerbillinae [21] = assay: Inhibition of GR-73632-induced foot tapping in gerbils at 2 mg/kg, iv; format: functional
smiles,measurement,setting,value
CC(C)NC(=O)N1C[C@@H](O[C@H](C)c2cc(C(F)(F)F)cc(C(F)(F)F)c2)[C@H](c2ccc(F)cc2)C1,inhibition in vivo at 6 mg/kg,Gerbillinae [1],86%
same,ED50,Gerbillinae [2],0.8 mg/kg
same,inhibition in vivo at 1 mg/kg,Gerbillinae [3],64%
same,IC50,Substance-P receptor,0.06 nM
C[C@@H](O[C@@H]1CN(C2=CC(=O)CC(C)(C)C2)C[C@H]1c1ccccc1)c1cc(C(F)(F)F)cc(C(F)(F)F)c1,inhibition in vivo at 3 mg/kg,Gerbillinae [4],5%
same,IC50,Substance-P receptor,0.13 nM
CC(=O)N1CCN(C(=O)N2C[C@@H](O[C@H](C)c3cc(C(F)(F)F)cc(C(F)(F)F)c3)[C@H](c3ccc(F)cc3)C2)CC1,inhibition in vivo at 3 mg/kg,Gerbillinae [4],57%
same,IC50,Substance-P receptor,0.3 nM
C[C@@H](O[C@@H]1CN(C(=O)N2CCOCC2)C[C@H]1c1ccccc1)c1cc(C(F)(F)F)cc(C(F)(F)F)c1,inhibition in vivo at 1 mg/kg,Gerbillinae [3],40%
same,IC50,Substance-P receptor,0.16 nM
"C[C@@H](O[C@@H]1CN(C2=CC(=O)C(O)C2)C[C@H]1c1ccc(F)cc1)c1cc(C(F)(F)F)cc(C(F)(F)F)c1 (single isomer, unassigned; diastereomer A)",ED50,Gerbillinae [2],0.7 mg/kg
same,inhibition in vivo at 3 mg/kg,Gerbillinae [5],100%
same,Inhibition,Gerbillinae [4]; 3 mg/kg,100%
same,IC50,Substance-P receptor,0.22 nM
same,ID50,Gerbillinae [6],0.5 mg/kg
Cc1cnc(C(=O)N2C[C@@H](O[C@H](C)c3cc(C(F)(F)F)cc(C(F)(F)F)c3)[C@H](c3ccc(F)cc3)C2)cn1,inhibition in vivo at 3 mg/kg,Gerbillinae [4],45%
same,IC50,Substance-P receptor,0.12 nM
C[C@@H](O[C@@H]1CN(C(=O)[C@@H]2COC(=O)N2)C[C@H]1c1ccc(F)cc1)c1cc(C(F)(F)F)cc(C(F)(F)F)c1,inhibition in vivo at 3 mg/kg,Gerbillinae [4],13%
same,IC50,Substance-P receptor,0.34 nM
CC1=C(N2C[C@@H](O[C@H](C)c3cc(C(F)(F)F)cc(C(F)(F)F)c3)[C@H](c3ccc(F)cc3)C2)CCC1=O,inhibition in vivo at 3 mg/kg,Gerbillinae [4],67%
same,IC50,Substance-P receptor,0.13 nM
C[C@@H](O[C@@H]1CN(C=O)C[C@H]1c1ccc(F)cc1)c1cc(C(F)(F)F)cc(C(F)(F)F)c1,IC50,Substance-P receptor,0.24 nM
CC1CC(=O)C=C1N1C[C@@H](O[C@H](C)c2cc(C(F)(F)F)cc(C(F)(F)F)c2)[C@H](c2ccc(F)cc2)C1 (mixture of isomers),inhibition in vivo at 3 mg/kg,Gerbillinae [4],79%
same,IC50,Substance-P receptor,0.11 nM
C[C@@H](O[C@@H]1CN(C(=O)NCc2cnn[nH]2)C[C@H]1c1ccc(F)cc1)c1cc(C(F)(F)F)cc(C(F)(F)F)c1,inhibition in vivo at 3 mg/kg,Gerbillinae [4],24%
same,IC50,Substance-P receptor,0.58 nM
C[C@@H](O[C@@H]1CN(C2=CC(=O)CC2)C[C@H]1c1ccccc1)c1cc(C(F)(F)F)cc(C(F)(F)F)c1,ED50,Gerbillinae [2],1.1 mg/kg
same,inhibition in vivo at 3 mg/kg,Gerbillinae [5],100%
same,inhibition in vivo at 3 mg/kg,Gerbillinae [4],100%
same,IC50,Substance-P receptor,0.07 nM
same,ED50,Gerbillinae [6],0.9 mg/kg
C[C@@H](O[C@@H]1CN(C2=CC(=O)CC2)C[C@H]1c1ccc(F)cc1)c1cc(C(F)(F)F)cc(C(F)(F)F)c1,clearance,[7],1 mL/min/kg
same,half-life,[8],5.7 h
same,ED50,Gerbillinae [9],0.25 mg/kg
same,ED50,Gerbillinae [2],0.045 mg/kg
same,clearance,[10],4.5 mL/min/kg
same,Vd,[11],1.6 L/kg
same,bioavailability,[12],100%
same,bioavailability,[13],100%
same,inhibition in vivo at 1 mg/kg,Gerbillinae [3],100%
same,bioavailability,[14],68%
same,IC50,Substance-K receptor,1730 nM
same,inhibition in vivo at 3 mg/kg,Gerbillinae [4],100%
same,Vd,[15],2.3 L/kg
same,half-life,[16],20 h
same,Vd,[17],6.2 L/kg
same,IC50,Neuromedin-K receptor,> 3000 nM
same,clearance,[18],19.6 mL/min/kg
same,ED50,Gerbillinae [19],0.9 mg/kg
same,half-life,[20],3.6 h
same,ED50,Cavia porcellus,0.17 mg/kg
same,IC50,Substance-P receptor,0.11 nM
same,ED50,Gerbillinae [6],0.1 mg/kg
same,Occ50,Rhesus monkey,33 ng/mL
same,Occ90,Rhesus monkey,300 ng/mL
CNC(=O)N1C[C@@H](O[C@H](C)c2cc(C(F)(F)F)cc(C(F)(F)F)c2)[C@H](c2ccc(F)cc2)C1,inhibition in vivo at 6 mg/kg,Gerbillinae [1],77%
same,ED50,Gerbillinae [2],3 mg/kg
same,inhibition in vivo at 2 mg/kg,Gerbillinae [21],100%
same,IC50,Substance-P receptor,0.11 nM
same,ED50,Gerbillinae [6],1 mg/kg
CC(C)C(=O)N1C[C@@H](O[C@H](C)c2cc(C(F)(F)F)cc(C(F)(F)F)c2)[C@H](c2ccc(F)cc2)C1,inhibition in vivo at 6 mg/kg,Gerbillinae [1],43%
same,IC50,Substance-P receptor,0.15 nM
C[C@@H](O[C@@H]1CN(C(=O)N(C)C)C[C@H]1c1ccc(F)cc1)c1cc(C(F)(F)F)cc(C(F)(F)F)c1,IC50,Substance-P receptor,0.38 nM
